According to ChEMBL document CHEMBL1141286, “Benzochromenones from the marine crinoid Comantheria rotula inhibit hypoxia-inducible factor-1 (HIF-1) in cell-based reporter assays and differentially suppress the growth of certain tumor cell lines” (J Nat Prod, 2007):
Active and inactive are the calls of the source. No cut-off for these calls is given here.

How the values were obtained:
SK-MEL-28 = test: Growth inhibition of human SK-MEL28 cells; type: functional; conditions: for CC50: read-out: Log LC50 (the source's name) (converted); for TGI: read-out: Log TGI (converted)
NCI-H226 = test: Growth inhibition of human NCI-H226 cells; type: functional; conditions: for CC50: read-out: Log LC50 (the source's name) (converted); for TGI: read-out: Log TGI (converted)
[1] = DPPH radical scavenging activity relative to Trolox; type: functional; design: concentration or dose not given beside the values
Method in brief: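 Compounds were made up as DMSO stocks and diluted in isopropanol to a final 10 μM. Each was mixed with DPPH in isopropanol at 10 μM or 30 μM DPPH, and absorbance was read at 515 nm. Scavenging was calculated as [1 − OD515(compound)/OD515(control)] × 100, then expressed as a percentage of Trolox activity. One experiment was run in triplicate.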

SNB-75 = test: Growth inhibition of human SNB75 cells; type: functional; conditions: for TGI: read-out: Log TGI (converted)
BT-549 = test: Growth inhibition of human BT549 cells; type: functional; conditions: for TGI: read-out: Log TGI (converted)
NCI-H322M = test: Growth inhibition of human NCI-H322M cells; type: functional; conditions: for CC50: read-out: Log LC50 (the source's name) (converted); for TGI: read-out: Log TGI (converted)
RXF 393 = test: Growth inhibition of human RXF393 cells; type: functional; conditions: for TGI: read-out: Log TGI (converted)
SW-620 = test: Growth inhibition of human SW620 cells; type: functional; conditions: for CC50: read-out: Log LC50 (the source's name) (converted); for TGI: read-out: Log TGI (converted)
OVCAR-4 = test: Growth inhibition of human OVACAR4 cells; type: functional; conditions: for TGI: read-out: Log TGI (converted)
UACC-62 = test: Growth inhibition of human UACC62 cells; type: functional; conditions: for TGI: read-out: Log TGI (converted)
NCI-H460 = test: Growth inhibition of human NCI-H460 cells; type: functional; conditions: for CC50: read-out: Log LC50 (the source's name) (converted); for TGI: read-out: Log TGI (converted)
LOX IMVI = test: Growth inhibition of human LOXIMVI cells; type: functional; conditions: for TGI: read-out: Log TGI (converted)
RPMI-8226 = test: Growth inhibition of human RPMI8226 cells; type: functional
K562 = test: Growth inhibition of human K562 cells; type: functional; conditions: for CC50: read-out: Log LC50 (the source's name) (converted); for TGI: read-out: Log TGI (converted)
[2] = Inhibition of 1,10-phenanthroline-induced HIF1 activation in PC3 cells by TK-luciferase assay; type: cell-based; conditions: Homo sapiens, PC-3
Method in brief: (§1)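 HIF-1 reporter (pHRE-TK-Luc) assays in transfected PC-3 or T47D cells; HIF-1 induced by hypoxia or by the hypoxia mimetic 1,10-phenanthroline (10 μM); compounds at half-log concentrations; luciferase activity measured; IC50 from experiments in triplicate.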

[3] = target: Hypoxia inducible factors; HIF-1-alpha, HIF-2-alpha (Homo sapiens, UniProt Q16665+Q99814); test: Inhibition of HIF1 activation in human T47D cells by TK-luciferase assay; type: cell-based; method in brief: as §1
T47D = test: Inhibition of 1,10-phenanthroline-induced VEGF protein secretion in human T47D cells at 10 uM after 16 hrs by ELISA; type: functional, cell-based
Method in brief: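 T47D cells stimulated with 1,10-phenanthroline, compound at 10 μM; secreted VEGF in conditioned media by ELISA, normalized to cell-lysate protein.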

HOP-62 = test: Growth inhibition of human HOP62 cells; type: functional; conditions: for CC50: read-out: Log LC50 (the source's name) (converted); for TGI: read-out: Log TGI (converted)
SF-295 = test: Growth inhibition of human SF295 cells; type: functional; conditions: for TGI: read-out: Log TGI (converted)
MOLT-4 = test: Growth inhibition of human MOLT4 cells; type: functional; conditions: for CC50: read-out: Log LC50 (the source's name) (converted); for TGI: read-out: Log TGI (converted)
[4] = Inhibition of luciferase at 30 uM
Method in brief: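 Purified recombinant firefly luciferase (QuantiLum, 46.8 μg mL−1) mixed with compound in passive lysis buffer containing BSA (1 mg mL−1); equal volume of luciferase substrate added, light output read; percentage inhibition relative to DMSO control; concentration-response curves up to 30 μM.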

HCT-116 = test: Growth inhibition of human HCT116 cells; type: functional; conditions: for CC50: read-out: Log LC50 (the source's name) (converted); for TGI: read-out: Log TGI (converted)
HCC 2998 = test: Growth inhibition of human HCC2998 cells; type: functional; conditions: for CC50: read-out: Log LC50 (the source's name) (converted); for TGI: read-out: Log TGI (converted)

SMILES: CCCc1cc(=O)c2c(O)c3c(OC)cc(O)cc3cc2o1
- GI50 (SK-MEL-28): 20 µM
- CC50 (SK-MEL-28): 87.1 µM
- TGI (SK-MEL-28): 41.7 µM
- GI50 (NCI-H226): 17.8 µM
- CC50 (NCI-H226): > 100 µM
- TGI (NCI-H226): 45.7 µM
- Activity [1]: 40%
- GI50 (SNB-75): 30.9 µM
- LC50 (SNB-75): > 100 µM
- TGI (SNB-75): 74.1 µM
- GI50 (BT-549): 18.2 µM
- LC50 (BT-549): 95.5 µM
- TGI (BT-549): 41.7 µM
- GI50 (NCI-H322M): 26.3 µM
- CC50 (NCI-H322M): > 100 µM
- TGI (NCI-H322M): > 100 µM
- GI50 (RXF 393): 18.2 µM
- LC50 (RXF 393): > 100 µM
- TGI (RXF 393): 47.9 µM
- GI50 (SW-620): 21.4 µM
- CC50 (SW-620): 77.6 µM
- TGI (SW-620): 40.7 µM
- GI50 (OVCAR-4): 26.3 µM
- LC50 (OVCAR-4): > 100 µM
- TGI (OVCAR-4): > 100 µM
- GI50 (UACC-62): 15.5 µM
- LC50 (lethal concentration, 50% cell kill) (UACC-62): 57.5 µM
- TGI (UACC-62): 29.5 µM
- GI50 (NCI-H460): 17.8 µM
- CC50 (NCI-H460): > 100 µM
- TGI (NCI-H460): 42.7 µM
- GI50 (LOX IMVI): 16.6 µM
- LC50 (LOX IMVI): 63.1 µM
- TGI (LOX IMVI): 32.4 µM
- GI50 (RPMI-8226): 14.5 µM
- CC50 (RPMI-8226; read-out: Log LC50 (the source's name) (converted)): > 100 µM
- TGI (RPMI-8226; read-out: Log TGI (converted)): 43.7 µM
- GI50 (K562): 18.2 µM
- CC50 (K562): > 100 µM
- TGI (K562): 56.2 µM
- IC50 [2]: 0.8 µM
- IC50 [3]: 1.7 µM
- Activity (T47D): inactive
- GI50 (HOP-62): 22.9 µM
- CC50 (HOP-62): > 100 µM
- TGI (HOP-62): 56.2 µM
- GI50 (SF-295): 24.5 µM
- LC50 (SF-295): > 100 µM
- TGI (SF-295): 77.6 µM
- CC50 (MOLT-4): > 100 µM
- inhibition [4]: 48%
- GI50 (HCT-116): 18.6 µM
- CC50 (HCT-116): 75.9 µM
- TGI (HCT-116): 37.2 µM

SMILES: COc1cc(O)cc2cc3oc(C)cc(=O)c3c(OC)c12 [COMANTHERIN]
- GI50 (SK-MEL-28): > 100 µM
- CC50 (SK-MEL-28): > 100 µM
- TGI (SK-MEL-28): > 100 µM
- GI50 (NCI-H226): > 100 µM
- CC50 (NCI-H226): > 100 µM
- TGI (NCI-H226): > 100 µM
- Activity [1]: 40%
- GI50 (SNB-75): > 100 µM
- LC50 (SNB-75): > 100 µM
- TGI (SNB-75): > 100 µM
- GI50 (BT-549): 74.1 µM
- LC50 (BT-549): > 100 µM
- TGI (BT-549): > 100 µM
- GI50 (NCI-H322M): > 100 µM
- CC50 (NCI-H322M): > 100 µM
- TGI (NCI-H322M): > 100 µM
- GI50 (RXF 393): > 100 µM
- LC50 (RXF 393): > 100 µM
- TGI (RXF 393): > 100 µM
- GI50 (SW-620): > 100 µM
- CC50 (SW-620): > 100 µM
- TGI (SW-620): > 100 µM
- GI50 (OVCAR-4): > 100 µM
- LC50 (OVCAR-4): > 100 µM
- TGI (OVCAR-4): > 100 µM
- GI50 (HCC 2998): > 100 µM
- CC50 (HCC 2998): > 100 µM
- TGI (HCC 2998): > 100 µM
- GI50 (UACC-62): > 100 µM
- LC50 (lethal concentration, 50% cell kill) (UACC-62): > 100 µM
- TGI (UACC-62): > 100 µM
- GI50 (NCI-H460): > 100 µM
- CC50 (NCI-H460): > 100 µM
- TGI (NCI-H460): > 100 µM
- GI50 (LOX IMVI): > 100 µM
- LC50 (LOX IMVI): > 100 µM
- TGI (LOX IMVI): > 100 µM
- GI50 (K562): 47.9 µM
- CC50 (K562): > 100 µM
- TGI (K562): > 100 µM
- IC50 [2]: > 10 µM
- IC50 [3]: 2.9 µM
- Activity (T47D): inactive
- GI50 (HOP-62): > 100 µM
- CC50 (HOP-62): > 100 µM
- TGI (HOP-62): > 100 µM
- GI50 (SF-295): > 100 µM
- LC50 (SF-295): > 100 µM
- TGI (SF-295): > 100 µM
- GI50 (MOLT-4): > 100 µM
- CC50 (MOLT-4): > 100 µM
- TGI (MOLT-4): > 100 µM
- GI50 (HCT-116): > 100 µM
- CC50 (HCT-116): > 100 µM
- TGI (HCT-116): > 100 µM

SMILES: CCCc1cc(=O)c2c(OC)c3c(OC)cc(OC)cc3cc2o1
- GI50 (SK-MEL-28): > 100 µM
- CC50 (SK-MEL-28): > 100 µM
- TGI (SK-MEL-28): > 100 µM
- GI50 (NCI-H226): > 100 µM
- CC50 (NCI-H226): > 100 µM
- TGI (NCI-H226): > 100 µM
- GI50 (SNB-75): 74.1 µM
- LC50 (SNB-75): > 100 µM
- TGI (SNB-75): > 100 µM
- GI50 (BT-549): 66.1 µM
- LC50 (BT-549): > 100 µM
- TGI (BT-549): > 100 µM
- GI50 (NCI-H322M): > 100 µM
- CC50 (NCI-H322M): > 100 µM
- TGI (NCI-H322M): > 100 µM
- GI50 (RXF 393): > 100 µM
- LC50 (RXF 393): > 100 µM
- TGI (RXF 393): > 100 µM
- GI50 (SW-620): > 100 µM
- CC50 (SW-620): > 100 µM
- TGI (SW-620): > 100 µM
- GI50 (OVCAR-4): 81.3 µM
- LC50 (OVCAR-4): > 100 µM
- TGI (OVCAR-4): > 100 µM
- GI50 (HCC 2998): > 100 µM
- CC50 (HCC 2998): > 100 µM
- TGI (HCC 2998): > 100 µM
- GI50 (UACC-62): > 100 µM
- LC50 (lethal concentration, 50% cell kill) (UACC-62): > 100 µM
- TGI (UACC-62): > 100 µM
- GI50 (NCI-H460): 85.1 µM
- CC50 (NCI-H460): > 100 µM
- TGI (NCI-H460): > 100 µM
- GI50 (LOX IMVI): 69.2 µM
- LC50 (LOX IMVI): > 100 µM
- TGI (LOX IMVI): > 100 µM
- GI50 (K562): 39.8 µM
- CC50 (K562): > 100 µM
- TGI (K562): > 100 µM
- IC50 [2]: > 10 µM
- IC50 [3]: 3.9 µM
- Activity (T47D): inactive
- GI50 (HOP-62): 57.5 µM
- CC50 (HOP-62): > 100 µM
- TGI (HOP-62): > 100 µM
- GI50 (SF-295): 53.7 µM
- LC50 (SF-295): > 100 µM
- TGI (SF-295): > 100 µM
- GI50 (MOLT-4): > 100 µM
- CC50 (MOLT-4): > 100 µM
- TGI (MOLT-4): 30.2 µM
- GI50 (HCT-116): 42.7 µM
- CC50 (HCT-116): 34.7 µM
- TGI (HCT-116): > 100 µM
